How the values were obtained:
[1] = Inhibition of ATP-stimulated [Ca2+] influx into macrophages loaded with fluorescent indicator fura-2-acetoxymethyl at 50 nM concentration of compound; format: functional; details: Homo sapiens
Procedure, shortened: (§1)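 Washed human macrophage cells (10⁶/mL) in HEPES-buffered saline were loaded with fura-2 acetoxymethyl ester for 20 min at 37 °C in the dark, in a stirred cuvette. Cells were preincubated with compound at the stated single concentration for 5 min at 37 °C before ATP stimulation. Ca²⁺ influx was read as the 340:380 nm excitation ratio at 500 nm emission, as percent inhibition. Three repeats.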

[2] = Inhibition of ATP-stimulated [Ca2+] influx into macrophages loaded with fluorescent indicator fura-2-acetoxymethyl at 1000 nM concentration of compound; format: functional; details: Homo sapiens
[3] = Inhibition of ATP-stimulated [Ca2+] influx into macrophages loaded with fluorescent indicator fura-2-acetoxymethyl at 500 nM concentration of compound; format: functional; details: Homo sapiens; procedure, shortened: as §1
[4] = biological target: T1, P2X purinoceptor 7 (Homo sapiens, UniProt Q99572); experiment: Inhibitory concentration was evaluated against P2X purinoceptor 7
T1 sequence (Q99572 whole entry): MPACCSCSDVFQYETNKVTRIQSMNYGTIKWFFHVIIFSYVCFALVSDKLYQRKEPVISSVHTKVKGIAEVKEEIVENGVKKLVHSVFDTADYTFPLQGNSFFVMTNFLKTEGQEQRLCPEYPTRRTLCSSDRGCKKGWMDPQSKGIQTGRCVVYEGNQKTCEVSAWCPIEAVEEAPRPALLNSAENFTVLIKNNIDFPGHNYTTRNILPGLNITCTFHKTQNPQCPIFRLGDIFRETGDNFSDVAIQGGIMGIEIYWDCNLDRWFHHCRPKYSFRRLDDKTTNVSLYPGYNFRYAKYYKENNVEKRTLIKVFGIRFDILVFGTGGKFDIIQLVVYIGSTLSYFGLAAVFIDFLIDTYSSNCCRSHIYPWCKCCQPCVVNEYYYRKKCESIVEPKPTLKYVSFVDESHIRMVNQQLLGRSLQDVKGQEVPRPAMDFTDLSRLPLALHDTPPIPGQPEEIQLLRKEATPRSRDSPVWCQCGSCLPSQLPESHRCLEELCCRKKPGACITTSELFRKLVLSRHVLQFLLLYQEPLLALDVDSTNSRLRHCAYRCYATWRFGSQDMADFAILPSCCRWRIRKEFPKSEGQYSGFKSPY
Procedure, shortened: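 Human macrophage cells (10⁶/mL, washed, in HEPES-buffered saline) were fura-2-AM loaded for 20 min at 37 °C in the dark. Compounds (25–500 nM) were preincubated 5 min at 37 °C before ATP-stimulated Ca²⁺ influx was measured fluorimetrically (340:380 nm excitation ratio, 500 nm emission). IC50 is the mean from dose-response curves of at least three experiments.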

Row | IC50 [4] | Structure (SMILES) | inhibition at 0.05 µM [1] | inhibition at 1 µM [2] | inhibition at 0.5 µM [3]
1 | – | O=C([C@@H]1Cc2ccc(OS(=O)(=O)c3cccc4cnccc34)cc2CN1S(=O)(=O)c1cccc2cnccc12)N1CCN(c2ccccc2)CC1 | 1.66% | 25.8% | 34.5%
2 | 13.4 nM | CN([C@@H](Cc1ccc(OS(=O)(=O)c2cccc3cnccc23)cc1)C(=O)N1CCN(c2ccccc2)CC1)S(=O)(=O)c1cccc2cnccc12 | 94.4% | 100% | 100%
3 | – | O=C([C@@H]1Cc2ccc(OS(=O)(=O)c3cccc4cccnc34)cc2CN1S(=O)(=O)c1cccc2cccnc12)N1CCN(c2ccccc2)CC1 | 6.9% | 0% | 3.4%
4 | – | O=C([C@@H]1Cc2ccc(OS(=O)(=O)c3cccc4ccccc34)cc2CN1S(=O)(=O)c1cccc2ccccc12)N1CCN(c2ccccc2)CC1 | 0% | 0% | 0%
5 | – | O=C([C@@H]1Cc2ccc(OS(=O)(=O)c3cccc4ncccc34)cc2CN1S(=O)(=O)c1cccc2ncccc12)N1CCN(c2ccccc2)CC1 | 59% | 66% | 72.4%

— ChEMBL document CHEMBL1133321, “Synthesis of conformationally constrained analogues of KN62, a potent antagonist of the P2X7-receptor” (Bioorg Med Chem Lett, 2000)
